Experimental data gathered from unrelated publications.
Each line is one published result; the experiments were not run side by side.
Target: Serine/threonine-protein kinase pim-2 (PIM2, Homo sapiens, UniProt Q9P1W9)

Nc1ncc2c(n1)-c1c([nH]c3ccc(C#CC4CC4)cc13)CCCC2 — remaining binding (binding; competition with immobilised ligand; 1 µM): 95%
COc1ccnn2ncc(-c3ccnc(N(C)C)n3)c12 — remaining binding (binding; 1 µM): 100%
N#Cc1ccccc1CSc1nnc2c(n1)[nH]c1ccccc12 — remaining binding (binding; competition with immobilised ligand; 10 µM): 75%
CN(C)CC#Cc1ccc(OCCCc2sc(N3CCc4cccc(C(=O)Nc5nc6ccccc6s5)c4C3)nc2C(=O)O)c(F)c1 — remaining binding (cell-free assay; competition with immobilised ligand; 1 µM): 100%
Cc1cnc(Nc2ccc(C(=O)N3CCC(N4CCCC4)CC3)cc2)nc1-c1cc2ccccc2s1 — remaining binding (binding; competition with immobilised ligand; 1 µM): 100%
O=C(NCC1CCOCC1)c1n[nH]cc1NC(=O)c1c(F)cccc1F — remaining binding (binding; competition with immobilised ligand; 1 µM): 91%
FC(F)(F)Oc1cccc(-c2cnc3ccc(-c4ccncc4)nn23)c1 — remaining binding (cell-free assay; competition with immobilised ligand; 5 µM): 45%
Cc1c(NC(=O)c2cc(C(N)=O)nc3cc(F)ccc23)c(C(F)(F)F)nn1Cc1ccc(C(C)(C)C)cc1 — remaining binding (cell-free assay; competition with immobilised ligand; 1 µM): 100%
CCN1CCN(Cc2ccc(C(=O)Nc3ccc(C)c(Oc4ccc5c(c4)CC(=O)N5)c3)cc2C(F)(F)F)CC1 — remaining binding (binding; competition with immobilised ligand; 1 µM): 97%
COc1cnc(Nc2cccc(S(N)(=O)=O)c2)nc1N1CCN(c2ccccc2)CC1 — remaining binding (binding; competition with immobilised ligand; 1 µM): 100%
COCCOc1nc(-c2ccc(Cl)nc2)nc2c1CN(C(=O)c1ncn3ccccc13)CC2 — remaining binding (cell-free assay; competition with immobilised ligand; 0.1 µM): 98%
c1cncc(-c2cccc(Nc3nccc(NC4CCCCC4)n3)c2)c1 — remaining binding (binding; competition with immobilised ligand; 10 µM): 45%
N[C@@H]1CCN(c2nccc(-c3cnn4ncccc34)n2)C1 — remaining binding (binding; 1 µM): 100%
CN([C@@H]1CCc2c(CC(=O)O)c3ccccc3n2C1)S(=O)(=O)c1ccc(F)cc1 — remaining binding (cell-free assay; competition with immobilised ligand; 1 µM): 100%
CN(CCCC(F)(F)F)c1nccc(-c2cnn3ncccc23)n1 — remaining binding (binding; 1 µM): 100%
CCCOc1ccc([C@@H]2[C@@H](C(=O)O)[C@H](c3ccc4c(c3)OCO4)CN2CC(=O)Nc2c(CC)cccc2CC)cc1 — remaining binding (cell-free assay; competition with immobilised ligand; 1 µM): 99%
CN(C)c1nccc(-c2cnn3ncccc23)n1 — remaining binding (binding; 1 µM): 78%
O=C(c1ccc(Nc2ncc(Cl)c(-c3cc4ccccc4s3)n2)cc1)N1CCC(N2CCCC2)CC1 — remaining binding (binding; competition with immobilised ligand; 1 µM): 100%
CCC(=O)N[C@@H]1CC[C@H](C(=O)N(C)c2ccc(-c3nc4ccccc4o3)cc2)C1 — remaining binding (cell-free assay; competition with immobilised ligand; 1 µM): 100%
O=C(NCCCN1CCOCC1)c1ccc(Nc2nccc(-c3cc4ccccc4s3)n2)cc1 — remaining binding (binding; competition with immobilised ligand; 1 µM): 100%
Cc1cnn2ncc(-c3ccnc(N(C)C)n3)c2c1 — remaining binding (binding; 1 µM): 84%
C[C@@H]1CN(c2ccc3ncc(-c4ccc5[nH]nc(C6CC6)c5c4)n3n2)C[C@H](C)O1 — remaining binding (binding; competition with immobilised ligand; 50 nM): 92%
c1ccc(N2CCN(Cc3nc4ccccc4[nH]3)CC2)nc1 — remaining binding (binding; competition with immobilised ligand; 1 µM): 85%
C[C@@H]1CCN(c2nccc(-c3cnn4ncccc34)n2)C1 — remaining binding (binding; 1 µM): 78%
